Where “and” joins values, the source holds several entries; their conditions need not be identical. Identical values can stand only once. Calls of active or inactive are those of the source. No cut-off for these calls is given here.
Key:
SK-N-SH = experiment: Cytoprotective activity against 26S proteasome inhibitor MG132-induced stress in human SK-N-SH cells assessed as cell viability treated 1 hr before MG132 challenge measured after 24 hrs; type: functional, cell-based
In short: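 SK-N-SH cells, 12,500/well, exposed to compound 1 h ahead of MG-132 (5 µM final), then 24 h. Viability by ATPlite-1step luminescence; increased ATP% = (RLU compound − RLU DMSO)/RLU DMSO ×100, with DMSO as negative control. Tested 0.3–80 µM in twofold steps; EC50 from nonlinear regression curve fit; max cytoprotection >60% scored active.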

[1] = Cytotoxicity against human HeLa cells by MTS assay; type: cell-based
[2] = Cytotoxicity against human SK-N-SH cells by MTS assay; type: cell-based
In short: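 SK-N-SH cells, 14,000/well, seeded in DMEM with 10% FBS 18 h before compound (1:200 dilution; final 0.3–80 µM). MTS read-out; % inhibition = (MTS DMSO − MTS compound)/MTS DMSO ×100; CC50 by nonlinear regression; average SD across runs 14%.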

[3] = target: T1, Heat shock factor protein 1 (Homo sapiens) (UniProt Q00613); experiment: Transcriptional activation of HSF1 in human HeLa cells assessed as granule formation treated for 3 hrs at 37 degC without heat shock by immunocytochemical staining
T1 sequence (whole entry): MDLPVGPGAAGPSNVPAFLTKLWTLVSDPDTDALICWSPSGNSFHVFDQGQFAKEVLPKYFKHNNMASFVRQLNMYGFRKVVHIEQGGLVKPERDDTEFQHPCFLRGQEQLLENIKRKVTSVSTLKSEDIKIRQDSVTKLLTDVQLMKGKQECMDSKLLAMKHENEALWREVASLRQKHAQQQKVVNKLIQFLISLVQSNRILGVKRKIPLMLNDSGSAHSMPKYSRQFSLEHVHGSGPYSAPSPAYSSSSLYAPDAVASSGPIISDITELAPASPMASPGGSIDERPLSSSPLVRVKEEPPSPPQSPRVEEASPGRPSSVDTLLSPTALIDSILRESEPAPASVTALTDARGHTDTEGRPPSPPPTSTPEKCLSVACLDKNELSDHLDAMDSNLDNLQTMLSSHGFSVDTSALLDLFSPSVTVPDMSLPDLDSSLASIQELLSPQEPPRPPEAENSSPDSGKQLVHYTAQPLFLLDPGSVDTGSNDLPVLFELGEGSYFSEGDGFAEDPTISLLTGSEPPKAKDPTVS

[4] = target: T2, Heat shock factor protein 1 (Homo sapiens, UniProt Q00613); experiment: Transcriptional activation of HSF1 in heat shock stress-induced human HeLa cells assessed as granule formation at 80 uM treated 1 hr before heat shock challenge measured after 2 hrs by immunocytochemical staining; type: cell-based
T2 sequence (Q00613 whole entry): T1 sequence (whole entry)

[5] = target: T1, Heat shock factor protein 1 (Homo sapiens); experiment: Transcriptional activation of HSF1 in heat shock stress-induced human HeLa cells assessed as granule formation treated 1 hr before heat shock challenge measured after 2 hrs by immunocytochemical staining; type: cell-based
In short: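 HeLa cells given compound 1 h, then heat shock at 41 °C for 2 h without recovery; HSF1 immunocytochemical staining, quantified by high-content imaging. Range 0.3–80 µM, twofold dilution, 200-fold overall.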

[6] = Homo sapiens, SK-N-SH, read-out: EC50

Row | SMILES | EC50 (SK-N-SH; sk-n-sh) | CC50 [1] | CC50 [2] | EC50 (SK-N-SH; [6]) | Activity [3] | Activity [4] | Activity [5]
1 | OC(CO/N=C(/c1nc2ccccc2o1)C(F)(F)F)CN1CCCCC1 (stereo unspecified) | Not Active | > 80 µM | > 80 µM |  |  |  | 
2 | O=C(NOCC(O)CN1CCCCC1)c1nc2ccccc2o1 (stereo unspecified) | Not Active | > 80 µM | > 80 µM |  |  |  | 
3 | CCN(CC)CC(O)CO/N=C(\Cl)c1nc2ccccc2o1 (stereo unspecified) |  |  | 36.2 µM | 10.2 µM | inactive |  | 
4 | OC(CO/N=C(\Cl)c1nc2ccc(Cl)cc2o1)CN1CCCCC1 (stereo unspecified) |  | 44.2 µM | 20 µM | 9 µM | inactive |  | 
5 | CC(C)N(CC(O)CO/N=C(\Cl)c1nc2ccccc2o1)CC1CC1 (stereo unspecified) |  | 24.4 µM | 32.7 µM | 6.3 µM | inactive |  | 
6 | OC(CO/N=C(\Cl)c1cc2ccccc2s1)CN1CCCCC1 (stereo unspecified) | Not Active | > 80 µM | 67.7 µM |  |  |  | 
7 | CC(C)N(CCCF)CC(O)CO/N=C(\Cl)c1nc2ccccc2o1 (stereo unspecified) |  | 33.8 µM | 46 µM | 10.1 µM | inactive |  | 
8 | OC(CO/N=C(\Cl)c1nc2cc(Cl)ccc2o1)CN1CCCCC1 (stereo unspecified) |  | 31.4 µM | 23.2 µM | 6.3 µM | inactive |  | 
9 | Cc1ccc2nc(/C(Cl)=N/OCC(O)CN3CCCCC3)oc2c1 (stereo unspecified) |  | 18.8 µM | 28 µM | 6.1 µM | inactive |  | 
10 | OC(CO/N=C(\Cl)c1cc2ccccc2o1)CN1CCCCC1 (stereo unspecified) | Not Active | > 80 µM | > 80 µM |  |  |  | 
11 | OC(CO/N=C(\Cl)c1nc2c(F)cccc2o1)CN1CCCCC1 (stereo unspecified) |  | 40.2 µM | 20.3 µM | 6.9 µM | inactive |  | 
12 | OC(CO/N=C(\Cl)c1nc2ccccc2s1)CN1CCCCC1 (stereo unspecified) |  | 49.1 µM | 26.5 µM | 13.5 µM | inactive |  | 
13 | CC(=O)NCC(O)CO/N=C(\Cl)c1nc2ccccc2o1 (stereo unspecified) |  | > 80 µM | > 80 µM | 41.9 µM |  |  | 
14 | Cl/C(=N\OCCCN1CCCCC1)c1nc2ccccc2o1 |  | > 80 µM | > 80 µM | 58.7 µM |  |  | 
15 | OC(CO/N=C/c1nc2ccccc2o1)CN1CCCCC1 (stereo unspecified) | Not Active | > 80 µM | > 80 µM |  |  |  | 
16 | OC(CO/N=C(\Cl)c1nc2ccccc2o1)CN1CCC(F)(F)CC1 (stereo unspecified) |  | > 80 µM | > 80 µM | 26.4 µM | inactive | 49% | 
17 | CCCN(CC)CC(O)CO/N=C(\Cl)c1nc2ccccc2o1 (stereo unspecified) |  | 40.7 µM | 42.1 µM | 12.4 µM | inactive |  | 
18 | CCCCN(CCCC)CC(O)CO/N=C(\Cl)c1nc2ccccc2o1 (stereo unspecified) |  | > 80 µM | 41 µM | 22.3 µM | inactive |  | 
19 | OC(CO/N=C(\Cl)c1nc2ccccc2o1)CN1CCOCC1 (stereo unspecified) |  | > 80 µM | > 80 µM | 61.7 µM |  |  | 

Row | SMILES | EC50 (SK-N-SH; sk-n-sh) | CC50 [1] | CC50 [2] | EC50 (SK-N-SH; [6]) | Activity [3] | Activity [4] | Activity [5]
20 | CCS(=O)(=O)c1ccc2oc(/C(Cl)=N/OCC(O)CN3CCCCC3)nc2c1 (stereo unspecified) |  | 41.4 µM | 44.2 µM | 5.9 µM | inactive |  | 
21 | CN(C)S(=O)(=O)c1ccc2nc(/C(Cl)=N/OCC(O)CN3CCCCC3)oc2c1 (stereo unspecified) |  | 45.1 µM | 42.4 µM | 7.9 µM | inactive |  | 
22 | CC1CC(C)CN(CC(O)CO/N=C(\Cl)c2nc3ccccc3o2)C1 (stereo unspecified) |  | 55.3 µM | 34 µM | 9.3 µM | inactive |  | 
23 | OC(CO/N=C(\Cl)c1nc2ccccc2o1)CN1CCCC(F)C1 (stereo unspecified) |  | 52.7 µM | 49.8 µM | 20 µM | inactive |  | 
24 | Cc1ccc2oc(/C(Cl)=N/OCC(O)CN3CCCCC3)nc2c1 (stereo unspecified) |  |  | 34.6 µM | 9.5 µM | inactive |  | 
25 | CS(=O)(=O)NCC(O)CO/N=C(\Cl)c1nc2ccccc2o1 (stereo unspecified) |  | 48.5 µM | > 80 µM | 39.3 µM |  |  | 
26 | OC(CO/N=C(\Cl)c1nc2cccc(F)c2o1)CN1CCCCC1 (stereo unspecified) |  | 19.3 µM | 16.9 µM | 3.8 µM | inactive |  | 
27 | CC(C)(C)NCC(O)CO/N=C(\Cl)c1nc2ccccc2o1 (stereo unspecified) | Not Active | 55.4 µM | 24.7 µM |  | inactive |  | inactive
28 | OC(CO/N=C(\Cl)c1nc2ccc(F)cc2o1)CN1CCCCC1 (stereo unspecified) |  | > 80 µM | 37.3 µM | 11 µM | inactive |  | 
29 | OC(CO/N=C(\Cl)c1nc2c(ccc3ccccc32)o1)CN1CCCCC1 (stereo unspecified) |  | 18.9 µM | 17.4 µM | 5.2 µM | inactive |  | 
30 | C/C(=N\OCC(O)CN1CCCCC1)c1nc2ccccc2o1 (stereo unspecified) | Not Active | > 80 µM | > 80 µM |  |  |  | 
31 | OC(CO/N=C(\Cl)c1nc2ccccc2s1)CN1CCCC1 (stereo unspecified) | Not Active | 60.1 µM | 31.1 µM |  | inactive |  | 
32 | OC(CO/N=C(\Cl)c1nc2cc(F)ccc2o1)CN1CCCCC1 (stereo unspecified) |  | > 80 µM | 62.4 µM | 12 µM | inactive |  | 
33 | CC1CCCC(C)N1CC(O)CO/N=C(\Cl)c1nc2ccccc2o1 (stereo unspecified) |  | 78.9 µM | 36.2 µM | 11.1 µM | inactive |  | 
34 | CC(C)N(CC(O)CO/N=C(\Cl)c1nc2ccccc2o1)C(C)(C)C (stereo unspecified) |  | 30.8 µM | 40.3 µM | 9.9 µM | inactive |  | 
35 | CC(C)N(CCO)CC(O)CO/N=C(\Cl)c1nc2ccccc2o1 (stereo unspecified) |  | 50.2 µM | 30.6 µM | 8.2 µM | inactive |  | 
36 | CCC(C)N(CC(O)CO/N=C(\Cl)c1nc2ccccc2o1)C(C)CC (stereo unspecified) |  |  | 54.2 µM | 20.9 µM | inactive | 62% and 25% | inactive
37 | CCCN(CCC)CC(O)CO/N=C(\Cl)c1nc2ccccc2o1 (stereo unspecified) |  |  | 46.4 µM | 10.2 µM | inactive |  | 
38 | CO/C(=N\OCC(O)CN1CCCCC1)c1nc2ccccc2o1 (stereo unspecified) | Not Active | > 80 µM | > 80 µM |  |  |  | 
